According to ChEMBL document CHEMBL4229417, “Design and synthesis of alkyl substituted pyridino[2,3-D]pyrimidine compounds as PI3Kα/mTOR dual inhibitors with improved pharmacokinetic properties and potent in vivo antitumor activity” (Bioorg Med Chem, 2018):
Calls of active or inactive are those of the source. The calls are words filed in the database; no cut-off is given here.

Experiments:
[1] = biological target: T1, Serine/threonine-protein kinase mTOR (Homo sapiens, UniProt P42345); assay: Inhibition of mTOR (unknown origin) using ULight-4E-BP1 peptide substrate measured after 1 hr by Lance Ultra assay
How it was run: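 mTOR (10 nM final) was reacted with ULight-4E-BP1 peptide (50 nM final) and ATP in kinase buffer for 1 h at room temperature.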

[2] = biological target: T2, Phosphatidylinositol 4,5-bisphosphate 3-kinase catalytic subunit alpha isoform (Homo sapiens, UniProt P42336); assay: Inhibition of PI3Kalpha (unknown origin) using PIP2 as substrate measured after 1 hr by Kinase-Glo luminescent assay
T2 sequence (P42336 whole entry, canonical isoform): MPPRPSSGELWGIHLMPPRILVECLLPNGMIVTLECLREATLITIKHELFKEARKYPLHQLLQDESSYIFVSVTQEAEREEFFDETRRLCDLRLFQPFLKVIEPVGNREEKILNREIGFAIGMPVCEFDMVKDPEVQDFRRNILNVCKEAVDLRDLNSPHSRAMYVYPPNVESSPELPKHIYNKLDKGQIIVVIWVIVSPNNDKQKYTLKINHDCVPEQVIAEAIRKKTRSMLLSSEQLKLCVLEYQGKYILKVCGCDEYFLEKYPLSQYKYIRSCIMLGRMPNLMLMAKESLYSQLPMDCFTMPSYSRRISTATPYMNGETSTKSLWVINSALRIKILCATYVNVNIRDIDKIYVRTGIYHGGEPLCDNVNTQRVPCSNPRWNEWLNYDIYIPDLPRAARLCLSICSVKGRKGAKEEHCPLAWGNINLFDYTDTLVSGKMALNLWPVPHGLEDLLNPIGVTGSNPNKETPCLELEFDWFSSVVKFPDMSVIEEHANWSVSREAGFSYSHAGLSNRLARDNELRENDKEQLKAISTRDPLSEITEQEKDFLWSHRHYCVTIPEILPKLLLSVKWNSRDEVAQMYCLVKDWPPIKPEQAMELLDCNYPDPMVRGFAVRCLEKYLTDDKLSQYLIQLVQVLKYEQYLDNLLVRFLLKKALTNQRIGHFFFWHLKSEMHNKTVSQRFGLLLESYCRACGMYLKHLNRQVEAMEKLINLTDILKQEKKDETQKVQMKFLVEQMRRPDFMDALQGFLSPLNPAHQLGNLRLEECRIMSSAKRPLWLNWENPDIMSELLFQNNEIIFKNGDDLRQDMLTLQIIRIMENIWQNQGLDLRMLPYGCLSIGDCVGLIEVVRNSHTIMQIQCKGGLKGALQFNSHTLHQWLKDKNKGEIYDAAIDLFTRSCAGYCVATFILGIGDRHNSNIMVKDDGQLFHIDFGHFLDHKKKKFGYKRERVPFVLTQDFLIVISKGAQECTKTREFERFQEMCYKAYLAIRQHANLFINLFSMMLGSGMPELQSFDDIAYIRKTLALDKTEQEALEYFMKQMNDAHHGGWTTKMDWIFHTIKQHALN

U-87 MG [3] = assay: Antiproliferative activity against human U87MG cells assessed as reduction in cell viability after 48 hrs by CCK8 assay; format: functional, cell-based, U-87MG ATCC
How it was run: (§1)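 Cells were seeded at 5000/well and grown 24 h at 37 °C, 5% CO2. They were then exposed 48 h to compound diluted from DMSO into medium (final DMSO <0.4%). CCK-8 was added for 1 h and absorbance read at 540 nm. IC50 came from the viability vs concentration (nM) curve, in triplicate.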

MCF7 = assay: Antiproliferative activity against human MCF7 cells assessed as reduction in cell viability after 48 hrs by CCK8 assay; format: functional, cell-based; details: MCF7, 48 h; how it was run: as §1
PC-3 = assay: Antiproliferative activity against human PC3 cells assessed as reduction in cell viability after 48 hrs by CCK8 assay; format: functional, cell-based; details: PC-3, 48 h; how it was run: as §1
SK-OV-3 [4] = assay: Antiproliferative activity against human SKOV3 cells assessed as reduction in cell viability after 48 hrs by CCK8 assay; format: functional, cell-based; details: SK-OV-3, 48 h; how it was run: as §1
[5] = biological target: T1, Serine/threonine-protein kinase mTOR; assay: Potency index, ratio of AZD8055 IC50 to test compound IC50 for mTOR (unknown origin)
[6] = biological target: T2, Phosphatidylinositol 4,5-bisphosphate 3-kinase catalytic subunit alpha isoform; assay: Potency index, ratio of AZD8055 IC50 to test compound IC50 for PI3Kalpha (unknown origin)
SK-OV-3 [7] = assay: Potency index, ratio of AZD8055 IC50 to test compound IC50 for human SKOV3 cells; format: functional
[8] = biological target: T2, Phosphatidylinositol 4,5-bisphosphate 3-kinase catalytic subunit alpha isoform; assay: Inhibition of PI3Kalpha in human U87MG cells assessed as reduction in AKT phosphorylation at S473 residue at 20 to 200 nM after 24 hrs by Western blot analysis relative to control; format: cell-based
How it was run: (§2)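 U87MG cells were treated at indicated concentrations for 24 h at 37 °C, then lysed in RIPA with protease/phosphatase inhibitors and 1 mM PMSF. Lysates were run on SDS–PAGE and PVDF blots probed overnight at 4 °C for AKT, pAKT Ser473, pAKT Thr308, S6RP and pS6RP Ser235/236. HRP secondary was used with chemiluminescent detection.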

[9] = biological target: T2, Phosphatidylinositol 4,5-bisphosphate 3-kinase catalytic subunit alpha isoform; assay: Inhibition of PI3Kalpha in human U87MG cells assessed as reduction in AKT phosphorylation at T308 residue at 20 to 200 nM after 24 hrs by Western blot analysis relative to control; format: cell-based; how it was run: as §2
[10] = biological target: T2, Phosphatidylinositol 4,5-bisphosphate 3-kinase catalytic subunit alpha isoform; assay: Inhibition of PI3Kalpha in human U87MG cells assessed as reduction in S6 phosphorylation at Ser235/236 after 24 hrs by Western blot analysis; format: cell-based; how it was run: as §2
[11] = biological target: T2, Phosphatidylinositol 4,5-bisphosphate 3-kinase catalytic subunit alpha isoform; assay: Inhibition of PI3Kalpha in human U87MG cells assessed as reduction in AKT phosphorylation at S473 residue at 2 nM after 24 hrs by Western blot analysis relative to control; format: cell-based; how it was run: as §2
[12] = biological target: T2, Phosphatidylinositol 4,5-bisphosphate 3-kinase catalytic subunit alpha isoform; assay: Inhibition of PI3Kalpha in human U87MG cells assessed as reduction in AKT phosphorylation at T308 residue at 2 nM after 24 hrs by Western blot analysis relative to control; format: cell-based; how it was run: as §2
[13] = Half life in pooled human liver microsomes at 50 uM pretreated for 5 mins followed by NADPH addition and measured after 120 mins by HPLC analysis; format: ADME, microsome
How it was run: (§3)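 Pooled adult male and female human liver microsomes at 1 mg/mL in 0.1 M Tris-HCl pH 7.4, with test compound at 50 μM final. Mixtures were preincubated 5 min at 37 °C, then started with NADPH regenerating system. Reactions were stopped at 120 min with cold methanol, centrifuged, and analysed by HPLC.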

[14] = Unbound clearance in pooled human liver microsomes at 50 uM pretreated for 5 mins followed by NADPH addition and measured after 120 mins by HPLC analysis; format: ADME, microsome; details: 2 h; how it was run: as §3
U-87 MG [15] = assay: Antitumor activity against human U87MG cells xenografted in Balb/c mouse assessed as tumor growth inhibition at 30 mg/kg, ig administered daily for 10 days relative to control; format: functional, U-87MG ATCC; details: po, 240 h, read-out: TGI
How it was run: (§4)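 Female BALB/c nude mice (6–7 weeks, 16–20 g, SPF, 5 groups of 5) were implanted subcutaneously with 5×10^6 U87MG cells. At 100–150 mm³ they were randomized and dosed intragastrically once daily for 10 days. Body weight was recorded twice every 3 days. Tumor volume was taken as V = 1/2ab² (a length, b width).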

U-87 MG [16] = assay: Antitumor activity against human U87MG cells xenografted in Balb/c mouse assessed as tumor growth inhibition at 10 mg/kg, ig administered daily for 10 days relative to control; format: functional, U-87MG ATCC; details: po, 240 h, read-out: TGI; how it was run: as §4
U-87 MG [17] = assay: Antitumor activity against human U87MG cells xenografted in Balb/c mouse assessed as tumor growth inhibition at 3 mg/kg, ig administered daily for 10 days relative to control; format: functional, U-87MG ATCC; details: po, 240 h, read-out: TGI; how it was run: as §4
U-87 MG [18] = assay: Antitumor activity against human U87MG cells xenografted in ig dosed Balb/c mouse assessed as tumor growth inhibition administered daily for 10 days; format: functional, organism-based; details: U-87MG ATCC; how it was run: as §4
Mus musculus = assay: Toxicity in Balb/c mouse xenografted with human U87MG cells assessed as body weight loss at 3 to 30 mg/kg, ig administered daily for 10 days measured twice every 3 days during compound dosing; format: organism-based; details: in vivo, po; how it was run: as §4
[19] = Cmax in Beagle dog at 1 mg/kg, po administered as single dose via gavage; format: ADME, organism-based, Canis lupus familiaris; parameters: dose 1 mg/kg, route oral; details: in vivo
How it was run: (§5)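 Three male Beagle dogs (9–10 months, 9–10 kg) given 1 mg/kg by oral gavage as a solution in physiological saline with 5% DMSO. Blood was drawn at 0.25–24 h and spun within 1 h (1000 × g, 4 °C, 15 min). Plasma was stored at -20 °C. t1/2 and AUC0–24 were obtained by model-independent analysis, and Cmax and MRT directly from the plasma concentration–time data.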

[20] = AUC (0 to 24 hrs) in Beagle dog at 1 mg/kg, po administered as single dose via gavage; format: ADME, organism-based, Canis lupus familiaris; parameters: time < 24 hr, dose 1 mg/kg, route oral; details: in vivo; how it was run: as §5
[21] = Half life in Beagle dog at 1 mg/kg, po administered as single dose via gavage; format: ADME, organism-based, Canis lupus familiaris; details: in vivo; how it was run: as §5
[22] = Mean residence time in Beagle dog at 1 mg/kg, po administered as single dose via gavage; format: ADME, organism-based, Canis lupus familiaris; details: in vivo; how it was run: as §5

Row | Structure (SMILES) | IC50 [1] | IC50 [2] | IC50 (U-87 MG [3]) | IC50 (MCF7) | IC50 (PC-3) | IC50 (SK-OV-3 [4]) | other results
1 | COc1ccc(-c2ccc3c(N4CCOC[C@@H]4C)nc(C4=CCOCC4)nc3n2)cc1CO | 30 nM | > 10000 nM | 85.5 nM | 225 nM | 212 nM | 125 nM | 
2 | COc1ccc(-c2ccc3c(N4CCOC[C@@H]4C)nc(C(C)C)nc3n2)cc1CO | 10 nM | 3000 nM | 33.8 nM | 54 nM | 155 nM | 44.7 nM | 
3 | CNC(=O)c1cccc(-c2ccc3c(N4CCOC[C@@H]4C)nc(C(C)(C)C)nc3n2)c1 | 72 nM | 1300 nM | 32.5 nM | 31 nM | 110 nM | 58.6 nM | 
4 | COc1ccc(-c2ccc3c(N4CCOC[C@@H]4C)nc(C(C)(C)C)nc3n2)cc1CO | 2 nM | 400 nM | 3.2 nM | 6 nM | 23 nM | 7 nM | Ratio IC50 [5]: 4; Ratio IC50 [6]: 10; Ratio IC50 (SK-OV-3 [7]): 8; inhibition [8]: 100%; inhibition [9]: 100%; inhibition [10]: Dose-dependent effect; inhibition [11]: Active; inhibition [12]: Active; half-life at 50 µM [13]: 0.515 h; CL free [14]: 28.1 µL/min/mg; inhibition in vivo at 30 mg/kg (U-87 MG [15]): 83%; inhibition in vivo at 10 mg/kg (U-87 MG [16]): 64%; inhibition in vivo at 3 mg/kg (U-87 MG [17]): 28%; TGI (U-87 MG [18]): Dose-dependent effect; Activity (Mus musculus): Non-Toxic; Cmax [19]: 288 ng/mL; AUC(0-t) at 24 h [20]: 857 ng·h/mL; half-life [21]: 5.4 h; MRT [22]: 4.3 h
5 | COc1ccc(-c2ccc3c(N4CCOCC4)nc(CN)nc3n2)cc1CO | 146 nM | > 10000 nM | > 1000 nM | > 1000 nM | > 1000 nM | > 1000 nM | 
6 | COc1ccc(-c2ccc3c(N4CCOCC4)nc(C(N)=O)nc3n2)cc1CO | 48 nM | 3200 nM | 821 nM | > 1000 nM | > 1000 nM | 640 nM | 
7 | COc1ccc(-c2ccc3c(N4CCOCC4)nc(C(CO)CO)nc3n2)cc1CO | > 500 nM | > 10000 nM | > 1000 nM | > 1000 nM | > 1000 nM | > 1000 nM | 
8 | COc1ccc(-c2ccc3c(N4CCOC[C@@H]4C)nc(C4CCOCC4)nc3n2)cc1CO | 53 nM | > 10000 nM | 94.2 nM | 443 nM | 476 nM | 118 nM | 
9 | COc1ccc(-c2ccc3c(N4CCOCC4)nc(CC#N)nc3n2)cc1CO | 88 nM | > 10000 nM | 90.3 nM | 186 nM | 66.6 nM | 54.5 nM | 
10 | COc1ccc(-c2ccc3c(N4CCOC[C@@H]4C)nc(CC(OC)OC)nc3n2)cc1CO | 29 nM | > 10000 nM | 89.2 nM | 72 nM | 163 nM | 52.4 nM | 
11 | COc1ccc(-c2ccc3c(N4CCOC[C@@H]4C)nc(N4CCOC[C@@H]4C)nc3n2)cc1CO [AZD-8055] |  |  | 21.2 nM | 27 nM | 36.7 nM | 55 nM | half-life at 50 µM [13]: 0.35 h; CL free [14]: 28.6 µL/min/mg; inhibition in vivo at 10 mg/kg (U-87 MG [16]): 59%; Cmax [19]: 228 ng/mL; AUC(0-t) at 24 h [20]: 787 ng·h/mL; half-life [21]: 4.5 h; MRT [22]: 3.1 h
12 | COc1ccc(-c2ccc3c(N4CCOC[C@@H]4C)nc(C)nc3n2)cc1CO | 95 nM | > 10000 nM | 91.9 nM | 77.3 nM | 66 nM | 49.1 nM | 
13 | COc1ccc(-c2ccc3c(N4CCOCC4)nc(C#N)nc3n2)cc1CO | 32 nM | 2600 nM | 920 nM | > 1000 nM | > 1000 nM | 660 nM | 
14 | COc1ccc(-c2ccc3c(N4CCOCC4)nc(CS(C)(=O)=O)nc3n2)cc1CO | > 500 nM | > 10000 nM | > 1000 nM | > 1000 nM | > 1000 nM | > 1000 nM | 
